Source: ChEMBL document CHEMBL1130978, “Discovery of FR115092: a novel antinephritic agent” (1998)

How the values were obtained:
Format in all cases: functional
Conditions in all cases: route oral
Mus musculus [1] = experiment: Inhibition of proteinuria in the graft-versus-host disease mice following 100 mg/kg p.o. administration.
Method in brief: (§1)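 Chronic GVHD induced in 6-week-old female ([…] x DBA/2)F1 mice by two injections of DBA/2 spleen cells (5 x 10^7 cells each), given 5 days apart. Oral dosing once daily for 8 weeks, starting 3 days after the second injection. Urinary albumin measured after the last dose by single radial immunodiffusion with rabbit anti-mouse serum albumin antiserum. Ten mice per group. Value reported as % inhibition of proteinuria.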

Mus musculus [2] = experiment: Antinephritic activity on chronic graft-versus-host disease (GVHD) in mice at 10 mg/kg p.o.; method in brief: as §1
Mus musculus [3] = experiment: Antinephritic activity on chronic graft-versus-host disease (GVHD) in mice at 32 mg/kg p.o.; method in brief: as §1
Mus musculus [4] = experiment: Compound was tested for the inhibition of proteinuria in the graft-versus-host disease (GVHD) in mice at 100 mg/kg p.o.; 9/10 mice died
Mus musculus [5] = experiment: Compound was tested for the inhibition of proteinuria in the graft-versus-host disease (GVHD) in mice at 100 mg/kg p.o.; 8/10 mice died

Row | Structure (SMILES) | inhibition in vivo at 100 mg/kg (Mus musculus [1]) [%] | further results
1 | Nc1ccc(NS(=O)(=O)c2ccc(N)cc2)cc1 | 54 | –
2 | Nc1ccc([S+]([O-])c2ncccn2)cc1 (stereo not given) | 99 | –
3 | Cc1cc(C(=O)c2ccc(N)cc2)ccc1N | 100 | –
4 | Nc1ccc([S+]([O-])c2ccc(N)cc2)cc1 | 95 | –
5 | Nc1ccc(C(=O)c2cccc(N)c2)cc1 | < 50 | –
6 | Nc1ccc(Sc2ccc(N)cc2)cc1 [4,4'-THIODIANILINE] | 70 | –
7 | Nc1ccc(C(=O)c2ccncc2)cc1 | 89 | –
8 | Nc1ccc([S+]([O-])c2cnc(N)s2)cc1 (stereo not given) | 79 | –
9 | Cn1ccnc1[S+]([O-])c1ccc(N)cc1 (stereo not given) | < 50 | –
10 | Cc1cc(C(=O)c2ccc(N)cc2)cc(C)c1N | 99 | –
11 | Nc1ccc(C(=O)c2ccc(N)cc2)cc1 | 95 | –
12 | Nc1ccc(S(=O)(=O)c2ccc(N)cc2)cc1 [DAPSONE] | 95 | inhibition in vivo at 10 mg/kg (Mus musculus [2]): < 50%; inhibition in vivo at 32 mg/kg (Mus musculus [3]): < 50%
13 | Nc1ncc([S+]([O-])c2ccccn2)s1 (stereo not given) | 98 | –
14 | Nc1ccc(NC(=O)c2ccc(N)cc2)cc1 | < 50 | –
15 | Nc1ccc(Oc2ccc(N)cc2)cc1 | 93 | –
16 | Nc1ccc([S+]([O-])c2ccncc2)cc1 (stereo not given) | – | inhibition in vivo at 100 mg/kg (Mus musculus [4]): < 50%
17 | Nc1ncc(S(=O)(=O)c2ccccn2)s1 | 92 | inhibition in vivo at 10 mg/kg (Mus musculus [2]): 63%; inhibition in vivo at 32 mg/kg (Mus musculus [3]): 29%
18 | NC(=O)Nc1ccc(C(=O)c2ccc(N)cc2)cc1 | < 50 | –
19 | Nc1ncc(Sc2ccccn2)s1 | 90 | –
20 | CS(=O)(=O)Nc1ccc(C(=O)c2ccc(N)cc2)cc1 | < 50 | –
21 | Nc1ncc([S+]([O-])c2ccncc2)s1 (stereo not given) | – | inhibition in vivo at 100 mg/kg (Mus musculus [5]): 100%
